Assay results: article PMC4969713 (Journal of Alzheimer's Disease, 2016)
Where a name gives a salt, the structure may show the parent alone. Read-outs that look alike come from different tables or passages of the source.

Experiments:
[1] = biological target: CYP2C19 (Homo sapiens, UniProt P33261); experiment: Metabolism by recombinant CYP2C19; format: in vitro ADME
[2] = system: male CD1 mice; experiment: Maximum tolerated dose, 5-day oral; format: in vivo
In short: (§1)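 Male CD1 mice received test compound in sterile water orally at 10, 30 or 60 mg/kg once daily for 5 days (n = 8 per group). Body weight and deaths were recorded daily, followed by a 2-week observation phase. MTD was taken as the highest dose causing neither mortality nor body-weight loss.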

[3] = Maximum tolerated dose, 5-day oral; format: in vivo, mice; settings: male, CD1, mouse, in vivo, po
In short: as §1

[4] = system: male BALB/c mice; experiment: Elevated Platform test; format: in vivo; settings: IP; Lorazepam 0.05 mg/kg, AVN-101 0.2 mg/kg; initial 2 min
[5] = biological target: CYP2C9 (Homo sapiens, UniProt P11712); experiment: Metabolism by recombinant CYP2C9; format: in vitro ADME
[6] = biological target: dopamine transporter (Homo sapiens, UniProt Q01959); experiment: Target panel binding, dopamine transporter
[7] = biological target: T1, 5-HT2C receptor (Homo sapiens, UniProt P28335); experiment: Radioligand binding competition, 5-HT2C; settings: Ki
T1 sequence (P28335 33-458): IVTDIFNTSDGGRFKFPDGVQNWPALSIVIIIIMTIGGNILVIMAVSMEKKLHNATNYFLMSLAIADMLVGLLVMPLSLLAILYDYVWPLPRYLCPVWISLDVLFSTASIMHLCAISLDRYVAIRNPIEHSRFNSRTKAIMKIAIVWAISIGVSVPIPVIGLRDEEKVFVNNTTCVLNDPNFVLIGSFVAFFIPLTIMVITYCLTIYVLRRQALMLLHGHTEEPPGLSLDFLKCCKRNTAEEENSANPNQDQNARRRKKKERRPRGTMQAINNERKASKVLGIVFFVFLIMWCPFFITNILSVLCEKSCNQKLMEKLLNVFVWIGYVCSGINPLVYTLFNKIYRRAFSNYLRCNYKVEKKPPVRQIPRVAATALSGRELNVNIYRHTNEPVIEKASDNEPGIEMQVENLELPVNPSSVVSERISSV

[8] = system: BALB/c mice; experiment: Open Field test; format: in vivo; settings: IP; Lorazepam 0.05 mg/kg, AVN-101 0.2 mg/kg
In short: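 Male BALB/c mice received lorazepam 30 min or test compound 5 min before testing; controls received saline, with at least 8 per group. Time in the central zone was recorded during a 10-min exploration. Comparison with the control group used ANOVA with Fisher LSD.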

[9] = biological target: CYP3A4 (Homo sapiens, UniProt P08684); experiment: Metabolism by recombinant CYP3A4; format: in vitro ADME
[10] = Metabolism in rat liver S9 fraction; format: in vitro ADME; settings: for half-life at 1 µM / half-life at 2 µM: rat, liver S9 fraction
[11] = system: Monkeys (Macaca mulatta); experiment: Q-T interval, monkeys; format: in vivo; settings: 1 mg/kg IV; not affected
[12] = biological target: imidazoline I2 receptor; experiment: Radioligand binding competition, imidazoline I2
[13] = Brain/plasma/CSF distribution in Sprague Dawley rats; format: in vivo
[14] = system: male SHK mice; experiment: Apomorphine-induced disruption of pre-pulse inhibition; format: in vivo; settings: IP
In short: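 Male SHK mice received apomorphine as the pro-psychotic agent to disrupt pre-pulse inhibition. Groups: untreated control, apomorphine alone, haloperidol 1 mg/kg as positive control, and test compound at several doses. Groups were compared with the apomorphine-only group by Student test.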

[15] = Pharmacokinetics in Rhesus monkeys; format: in vivo; settings: for AUC / Cmax / k el / half-life: rhesus monkey, in vivo; for k el: Kel
[16] = system: BALB/c mice; experiment: Tail suspension test; format: in vivo; settings: AVN-101 0.05 mg/kg IP once daily for 4 days
In short: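 Test compound dissolved in saline, injected IP into BALB/c mice once daily for 4 days, last injection 5 min before tail suspension; vehicle (saline) controls; fluoxetine and desipramine 15 mg/kg IP as positive controls, last dose 30 min before test. Immobility measured; at least 8 animals per group; Student t-test.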

[17] = system: Dopaminergic receptors; experiment: Radioligand competition, dopaminergic receptors; format: binding; settings: compared to the 5-HT7 receptor
[18] = biological target: Adrenergic α2C (Homo sapiens, UniProt P18825); experiment: Radioligand competition, adrenergic α2C; format: binding
[19] = biological target: T1, 5-HT2C receptor; settings: Table 2; cited from earlier work
[20] = Sprague Dawley, rat, CSF, iv, 2 mg/kg
[21] = Sprague Dawley, rat, brain, iv, 2 mg/kg
[22] = Sprague Dawley, rat, plasma, iv, 2 mg/kg
[23] = iv, 2 mg/kg, monkey 34887, IV 2 mg/kg
[24] = iv, 2 mg/kg, monkey 35188, IV 2 mg/kg
[25] = po, 10 mg/kg, Mean, PO 10 mg/kg
[26] = po, 10 mg/kg, monkey 34920, PO 10 mg/kg
[27] = po, 10 mg/kg, monkey 35189, PO 10 mg/kg

Adrenergic α2C, sequence (P18825 whole entry): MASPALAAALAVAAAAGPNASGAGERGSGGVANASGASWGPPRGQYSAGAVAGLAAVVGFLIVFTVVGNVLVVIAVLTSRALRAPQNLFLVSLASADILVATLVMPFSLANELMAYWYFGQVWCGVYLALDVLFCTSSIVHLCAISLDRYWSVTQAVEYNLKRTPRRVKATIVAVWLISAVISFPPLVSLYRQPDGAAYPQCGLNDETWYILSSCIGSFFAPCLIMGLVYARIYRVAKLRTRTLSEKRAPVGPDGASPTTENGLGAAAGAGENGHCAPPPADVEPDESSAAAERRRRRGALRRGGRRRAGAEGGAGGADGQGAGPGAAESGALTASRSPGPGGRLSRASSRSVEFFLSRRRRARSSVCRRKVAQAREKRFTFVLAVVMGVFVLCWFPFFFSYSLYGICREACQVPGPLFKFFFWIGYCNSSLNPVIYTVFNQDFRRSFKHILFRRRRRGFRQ
CYP2C19, sequence (P33261 whole entry): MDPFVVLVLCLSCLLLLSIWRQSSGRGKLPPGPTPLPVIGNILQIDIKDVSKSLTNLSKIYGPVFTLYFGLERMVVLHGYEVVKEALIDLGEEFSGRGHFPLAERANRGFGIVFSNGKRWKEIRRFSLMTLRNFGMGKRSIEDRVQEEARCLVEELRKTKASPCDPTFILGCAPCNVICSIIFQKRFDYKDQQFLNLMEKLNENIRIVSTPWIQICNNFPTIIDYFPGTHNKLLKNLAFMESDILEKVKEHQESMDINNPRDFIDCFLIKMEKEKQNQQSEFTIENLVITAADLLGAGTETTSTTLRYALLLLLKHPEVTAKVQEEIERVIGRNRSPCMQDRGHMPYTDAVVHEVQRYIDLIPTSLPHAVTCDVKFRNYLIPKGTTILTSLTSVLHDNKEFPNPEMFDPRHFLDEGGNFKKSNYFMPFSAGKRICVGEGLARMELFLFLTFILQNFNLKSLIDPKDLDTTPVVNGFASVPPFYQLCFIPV
CYP2C9, sequence (P11712 whole entry): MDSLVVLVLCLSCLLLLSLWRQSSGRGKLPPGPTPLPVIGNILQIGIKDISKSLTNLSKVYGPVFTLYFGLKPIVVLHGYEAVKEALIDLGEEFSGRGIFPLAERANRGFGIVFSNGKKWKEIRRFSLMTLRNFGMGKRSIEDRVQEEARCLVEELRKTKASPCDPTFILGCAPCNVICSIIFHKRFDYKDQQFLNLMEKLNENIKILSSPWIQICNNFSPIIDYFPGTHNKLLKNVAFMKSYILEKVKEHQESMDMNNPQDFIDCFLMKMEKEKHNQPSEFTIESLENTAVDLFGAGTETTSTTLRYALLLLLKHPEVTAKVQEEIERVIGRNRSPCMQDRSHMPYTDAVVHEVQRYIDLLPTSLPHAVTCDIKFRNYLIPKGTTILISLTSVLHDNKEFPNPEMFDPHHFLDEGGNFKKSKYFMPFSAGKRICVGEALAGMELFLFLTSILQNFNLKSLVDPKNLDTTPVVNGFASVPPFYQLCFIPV
CYP3A4, sequence (P08684 whole entry): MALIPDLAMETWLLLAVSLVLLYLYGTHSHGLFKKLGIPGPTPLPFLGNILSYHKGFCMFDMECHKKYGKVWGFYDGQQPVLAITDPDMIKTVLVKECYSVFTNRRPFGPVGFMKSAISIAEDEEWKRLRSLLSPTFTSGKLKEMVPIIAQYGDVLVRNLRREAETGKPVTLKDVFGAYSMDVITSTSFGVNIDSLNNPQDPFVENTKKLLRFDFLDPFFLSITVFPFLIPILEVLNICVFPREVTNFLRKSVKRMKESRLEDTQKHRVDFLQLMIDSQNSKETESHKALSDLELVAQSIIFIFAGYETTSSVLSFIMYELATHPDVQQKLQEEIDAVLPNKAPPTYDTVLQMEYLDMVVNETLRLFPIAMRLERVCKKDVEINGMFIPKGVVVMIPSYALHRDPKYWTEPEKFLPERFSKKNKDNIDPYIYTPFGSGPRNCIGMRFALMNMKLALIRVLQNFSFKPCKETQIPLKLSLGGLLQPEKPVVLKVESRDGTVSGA
dopamine transporter, sequence (Q01959 whole entry): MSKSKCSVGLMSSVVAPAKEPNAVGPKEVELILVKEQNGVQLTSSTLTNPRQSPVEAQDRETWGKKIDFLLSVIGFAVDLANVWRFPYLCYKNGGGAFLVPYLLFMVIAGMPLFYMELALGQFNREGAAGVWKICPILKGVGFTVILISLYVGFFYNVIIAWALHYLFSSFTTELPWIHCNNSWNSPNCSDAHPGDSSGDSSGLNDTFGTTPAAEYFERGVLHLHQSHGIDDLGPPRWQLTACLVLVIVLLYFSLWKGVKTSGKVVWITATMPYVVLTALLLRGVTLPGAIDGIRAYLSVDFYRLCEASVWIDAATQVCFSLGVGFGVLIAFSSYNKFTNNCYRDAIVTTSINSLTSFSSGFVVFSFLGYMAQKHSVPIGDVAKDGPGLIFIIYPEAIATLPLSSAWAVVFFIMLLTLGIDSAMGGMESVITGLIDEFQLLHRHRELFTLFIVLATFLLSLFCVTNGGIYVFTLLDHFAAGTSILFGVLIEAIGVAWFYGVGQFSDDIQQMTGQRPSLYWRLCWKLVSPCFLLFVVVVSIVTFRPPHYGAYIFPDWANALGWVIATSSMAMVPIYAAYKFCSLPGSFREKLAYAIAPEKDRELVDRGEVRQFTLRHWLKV

## Cc1ccc2c(c1)c1c(n2CCc2ccccc2)CCN(C)C1 [AVN-101, 2,8-dimethyl-5-penethyl-2,3,4,5-tetra-hydro-1h-pyrido[[4,3-B]]indole hydrochloride]
[1]
  remaining at 0.5 h, 2 µM: 1%
[2]; 30 mg/kg PO once daily for 5 days
  mortality: 12.5%
[2]; 60 mg/kg PO once daily for 5 days
  mortality: 50%
[2]; 60 mg/kg, starting from the 4th day
  body weight: statistically significant weight loss
[3]
  MTD at 5 days: 10 to 30 mg/kg
[4]
  duration of freezing behavior: significantly reduced duration of the freezing behavior
[5]
  remaining at 0.5 h, 2 µM: 110%
[6]
  binding: does not bind
[7]
  Ki: 1.2 to 2 nM
[8]
  time spent in the central area: significant anxiolytic effect
[9]
  remaining at 0.5 h, 2 µM: 2%
[10]; phase 2 co-factor UDPGA only
  metabolism with UDPGA only: no metabolism
[10]; T1/2, +NADPH+UDPGA
  half-life at 1 µM: 0.96 min
  half-life at 2 µM: 2.34 min
[10]; T1/2, +NADPH
  half-life at 1 µM: 1.22 min
  half-life at 2 µM: 2.36 min
[11]
  QT interval: 0.22 ± 0.04 s
  heart rate: ca. 175 beats/min
[12]
  Ki: 179 nM
[13]; IV 2 mg/kg, 5 min after injection
  binding to blood cells: low binding capacity
[13]; Plasma, IV 2 mg/kg
  Vss_obs: 11.6136 L/kg
[13]; [20]
  AUC(0-inf): 0.0317 µg·h/mL
  AUC(0-t): 0.0253 µg·h/mL
  Cmax: 0.011 µg/mL
  half-life: 1.62 h
  k el: 0.000118 s⁻¹
[13]; [21]
  AUC(0-inf): 8.96 µg·h/mL
  AUC(0-t): 8 µg·h/mL
  Cmax: 4.67 µg/mL
  Tmax: 4.8 min
  half-life: 1.26 h
  k el: 0.000153 s⁻¹
[13]; [22]
  AUC(0-inf): 0.522 µg·h/mL
  AUC(0-t): 0.376 µg·h/mL
  C0: 0.308 µg/mL
  Cmax: 0.274 µg/mL
  Tmax: 4.98 min
  Vd: 13.2 L/kg
  clearance: 3.83 L/h/kg
  half-life: 2.39 h
  k el: 8e-05 s⁻¹
[14]
  optimal dose in restoration of PPI: 0.1 to 0.5 mg/kg
[14]; apomorphine 20 mg/kg, Haloperidol 1 mg/kg
  effect on apomorphine-induced disruption of PPI: effective in reversing
[15]; PO 10 mg/kg vs IV 2 mg/kg, mean
  Fabs: 15.3%
[15]; iv, 2 mg/kg, AUC0 ⟶t, Mean, IV 2 mg/kg
  AUC: 0.426 µg·h/mL
[15]; iv, 2 mg/kg, AUC0 ⟶t, monkey 34887, IV 2 mg/kg
  AUC: 0.356 µg·h/mL
[15]; iv, 2 mg/kg, AUC0 ⟶t, monkey 35188, IV 2 mg/kg
  AUC: 0.496 µg·h/mL
[15]; iv, 2 mg/kg, AUC0 ⟶∞, Mean, IV 2 mg/kg
  AUC: 0.792 µg·h/mL
[15]; iv, 2 mg/kg, AUC0 ⟶∞, monkey 34887, IV 2 mg/kg
  AUC: 0.388 µg·h/mL
[15]; iv, 2 mg/kg, AUC0 ⟶∞, monkey 35188, IV 2 mg/kg
  AUC: 1.2 µg·h/mL
[15]; iv, 2 mg/kg, Mean, IV 2 mg/kg
  Cmax: 0.324 µg/mL
  k el: 0.000208 s⁻¹
[15]; [23]
  Cmax: 0.304 µg/mL
  k el: 0.000347 s⁻¹
[15]; [24]
  Cmax: 0.345 µg/mL
  k el: 7.17e-05 s⁻¹
[15]; iv, 2 mg/kg, T1/2, Mean, IV 2 mg/kg
  half-life: 1.63 h
[15]; iv, 2 mg/kg, T1/2, monkey 34887, IV 2 mg/kg
  half-life: 0.55 h
[15]; iv, 2 mg/kg, T1/2, monkey 35188, IV 2 mg/kg
  half-life: 2.7 h
[15]; po, 10 mg/kg, AUC0 ⟶t, Mean, PO 10 mg/kg
  AUC: 0.359 µg·h/mL
[15]; po, 10 mg/kg, AUC0 ⟶t, monkey 34920, PO 10 mg/kg
  AUC: 0.321 µg·h/mL
[15]; po, 10 mg/kg, AUC0 ⟶t, monkey 35189, PO 10 mg/kg
  AUC: 0.398 µg·h/mL
[15]; po, 10 mg/kg, AUC0 ⟶∞, Mean, PO 10 mg/kg
  AUC: 0.606 µg·h/mL
[15]; po, 10 mg/kg, AUC0 ⟶∞, monkey 34920, PO 10 mg/kg
  AUC: 0.637 µg·h/mL
[15]; po, 10 mg/kg, AUC0 ⟶∞, monkey 35189, PO 10 mg/kg
  AUC: 0.575 µg·h/mL
[15]; [25]
  Cmax: 0.066 µg/mL
  k el: 3.67e-05 s⁻¹
[15]; [26]
  Cmax: 0.053 µg/mL
  k el: 2.67e-05 s⁻¹
[15]; [27]
  Cmax: 0.079 µg/mL
  k el: 4.5e-05 s⁻¹
[15]; po, 10 mg/kg, T1/2, Mean, PO 10 mg/kg
  half-life: 5.77 h
[15]; po, 10 mg/kg, T1/2, monkey 34920, PO 10 mg/kg
  half-life: 7.3 h
[15]; po, 10 mg/kg, T1/2, monkey 35189, PO 10 mg/kg
  half-life: 4.25 h
[16]
  decrease in immobility time: comparable to that observed with either Fluoxetine or Desipramine
[17]
  affinity: very low affinity
[18]
  Ki: 0.41 to 3.6 nM
[19]
  Ki: 1.17 nM
